Source: ChEMBL document CHEMBL5058577, “EUbOPEN Chemogenomics Library 2 (Multiplex)” (2022)

Tested on: HEK-293T
Assay: Multiplex assay against HEK293T
Type: toxicity, cell-based
Details: human
Summary of the method: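 Live cells were stained at seeding with Hoechst33342, BioTracker Green Microtubule Cytoskeleton Dye, MitoTracker Red and Annexin V Alexa Fluor 680. Following compound addition, they were imaged on a CQ1 microscope at 37°C and 5% CO2 and gated by CellPathfinder machine learning into Hoechst high-intensity objects or normal cells, with normal cells split into healthy, pyknosed or fragmented nuclei and pyknosed cells into mitotic or apoptotic. Tubulin, mitochondrial-mass and membrane-permeability phenotypes are per cents of healthy-nucleus cells.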

[1] = 12 h, 1 µM, compound concentration 1 uM, replicate 1
[2] = 12 h, 1 µM, compound concentration 1 uM, replicate 2
[3] = 12 h, 10 µM, compound concentration 10 uM, replicate 1
[4] = 12 h, 10 µM, compound concentration 10 uM, replicate 2
[5] = 24 h, 1 µM, compound concentration 1 uM, replicate 1
[6] = 24 h, 1 µM, compound concentration 1 uM, replicate 2
[7] = 24 h, 10 µM, compound concentration 10 uM, replicate 1
[8] = 24 h, 10 µM, compound concentration 10 uM, replicate 2
[9] = 48 h, 1 µM, compound concentration 1 uM, replicate 1
[10] = 48 h, 1 µM, compound concentration 1 uM, replicate 2
[11] = 48 h, 10 µM, compound concentration 10 uM, replicate 1
[12] = 48 h, 10 µM, compound concentration 10 uM, replicate 2

## CC(C)c1noc(N2CCC(COc3ccc(-c4ccc(S(C)(=O)=O)cc4)nc3)CC2)n1 [GSK-1292263]
[1]
  Population Apoptotic (%): 37%
  Population Fragmented Nuclei (%): 8%
  Population Healthy Nuclei (%): 78%
  Population Hoechst High Intensity Objects (%): 5%
  Population Membrane Permeable-Phenotype (%): 0%
  Population Mitochondria Different-Phenotype (%): 42%
  Population Mitotic Cells (%): 62%
  Population Normal (%): 94%
  Population Pyknosed Nuclei (%): 12%
  Population Tubulin-Different-Phenotype (%): 32%
  Total Cell Count: 440
[2]
  Population Apoptotic (%): 25%
  Population Fragmented Nuclei (%): 6%
  Population Healthy Nuclei (%): 86%
  Population Hoechst High Intensity Objects (%): 6%
  Population Mitochondria Different-Phenotype (%): 53%
  Population Mitotic Cells (%): 74%
  Population Normal (%): 93%
  Population Pyknosed Nuclei (%): 7%
  Population Tubulin-Different-Phenotype (%): 13%
  Total Cell Count: 522
[3]
  Population Apoptotic (%): 50%
  Population Fragmented Nuclei (%): 6%
  Population Healthy Nuclei (%): 71%
  Population Hoechst High Intensity Objects (%): 13%
  Population Membrane Permeable-Phenotype (%): 0%
  Population Mitochondria Different-Phenotype (%): 69%
  Population Mitotic Cells (%): 50%
  Population Normal (%): 86%
  Population Pyknosed Nuclei (%): 22%
  Population Tubulin-Different-Phenotype (%): 55%
  Total Cell Count: 311
[4]
  Population Apoptotic (%): 43%
  Population Fragmented Nuclei (%): 7%
  Population Healthy Nuclei (%): 78%
  Population Hoechst High Intensity Objects (%): 16%
  Population Mitochondria Different-Phenotype (%): 77%
  Population Mitotic Cells (%): 56%
  Population Normal (%): 83%
  Population Pyknosed Nuclei (%): 13%
  Population Tubulin-Different-Phenotype (%): 40%
  Total Cell Count: 279
[5]
  Population Apoptotic (%): 23%
  Population Fragmented Nuclei (%): 8%
  Population Healthy Nuclei (%): 78%
  Population Hoechst High Intensity Objects (%): 5%
  Population Membrane Permeable-Phenotype (%): 0%
  Population Mitochondria Different-Phenotype (%): 27%
  Population Mitotic Cells (%): 76%
  Population Normal (%): 94%
  Population Pyknosed Nuclei (%): 12%
  Population Tubulin-Different-Phenotype (%): 25%
  Total Cell Count: 545
[6]
  Population Apoptotic (%): 25%
  Population Fragmented Nuclei (%): 7%
  Population Healthy Nuclei (%): 82%
  Population Hoechst High Intensity Objects (%): 3%
  Population Mitochondria Different-Phenotype (%): 29%
  Population Mitotic Cells (%): 74%
  Population Normal (%): 96%
  Population Pyknosed Nuclei (%): 9%
  Population Tubulin-Different-Phenotype (%): 9%
  Total Cell Count: 608
[7]
  Population Apoptotic (%): 64%
  Population Fragmented Nuclei (%): 8%
  Population Healthy Nuclei (%): 79%
  Population Hoechst High Intensity Objects (%): 8%
  Population Membrane Permeable-Phenotype (%): 0%
  Population Mitochondria Different-Phenotype (%): 58%
  Population Mitotic Cells (%): 35%
  Population Normal (%): 91%
  Population Pyknosed Nuclei (%): 12%
  Population Tubulin-Different-Phenotype (%): 49%
  Total Cell Count: 384
[8]
  Population Apoptotic (%): 46%
  Population Fragmented Nuclei (%): 11%
  Population Healthy Nuclei (%): 74%
  Population Hoechst High Intensity Objects (%): 10%
  Population Mitochondria Different-Phenotype (%): 59%
  Population Mitotic Cells (%): 53%
  Population Normal (%): 89%
  Population Pyknosed Nuclei (%): 13%
  Population Tubulin-Different-Phenotype (%): 28%
  Total Cell Count: 354
[9]
  Population Apoptotic (%): 22%
  Population Fragmented Nuclei (%): 10%
  Population Healthy Nuclei (%): 81%
  Population Hoechst High Intensity Objects (%): 3%
  Population Membrane Permeable-Phenotype (%): 1%
  Population Mitochondria Different-Phenotype (%): 23%
  Population Mitotic Cells (%): 77%
  Population Normal (%): 96%
  Population Pyknosed Nuclei (%): 8%
  Population Tubulin-Different-Phenotype (%): 14%
  Total Cell Count: 865
[10]
  Population Apoptotic (%): 23%
  Population Healthy Nuclei (%): 83%
  Population Hoechst High Intensity Objects (%): 1%
  Population Mitochondria Different-Phenotype (%): 14%
  Population Mitotic Cells (%): 76%
  Population Normal (%): 98%
  Population Pyknosed Nuclei (%): 5%
  Population Tubulin-Different-Phenotype (%): 10%
  Total Cell Count: 882
[11]
  Population Apoptotic (%): 32%
  Population Fragmented Nuclei (%): 10%
  Population Healthy Nuclei (%): 79%
  Population Hoechst High Intensity Objects (%): 10%
  Population Membrane Permeable-Phenotype (%): 0%
  Population Mitochondria Different-Phenotype (%): 50%
  Population Mitotic Cells (%): 67%
  Population Normal (%): 89%
  Population Pyknosed Nuclei (%): 9%
  Population Tubulin-Different-Phenotype (%): 28%
  Total Cell Count: 506
[12]
  Population Apoptotic (%): 30%
  Population Fragmented Nuclei (%): 13%
  Population Healthy Nuclei (%): 78%
  Population Hoechst High Intensity Objects (%): 5%
  Population Mitochondria Different-Phenotype (%): 37%
  Population Mitotic Cells (%): 69%
  Population Normal (%): 94%
  Population Pyknosed Nuclei (%): 8%
  Population Tubulin-Different-Phenotype (%): 18%
  Total Cell Count: 595
